According to ChEMBL document CHEMBL1157691, “Synthesis and antiproliferative evaluations of certain 2-phenylvinylquinoline (2-styrylquinoline) and 2-furanylvinylquinoline derivatives” (Bioorg Med Chem, 2010):

Experiments:
[1] = tested on: NCI-H460; assay: Antiproliferative activity against human NCI-H460 cells assessed as cell survival at 4 ug/mL after 72 hrs by MTS assay relative to control; assay type: functional; details: NCI-H460, 72 h, read-out: Survival
In short: (§1)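 Log-phase cells seeded at 5000 cells/mL/well in 24-well format. They were then exposed to test agents at a single concentration of 4.0 μg/mL for 72 h. Growth and viability were read by MTS assay.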

[2] = tested on: MCF7; assay: Antiproliferative activity against human MCF7 cells assessed as cell survival at 4 ug/mL after 72 hrs by MTS assay relative to control; assay type: functional; details: MCF7, 72 h, read-out: Survival; in short: as §1
[3] = tested on: SF-268; assay: Antiproliferative activity against human SF268 cells assessed as cell survival at 4 ug/mL after 72 hrs by MTS assay relative to control; assay type: functional; details: SF-268, 72 h, read-out: Survival; in short: as §1
[4] = tested on: PC-3; assay: Antiproliferative activity against human PC3 cells after 48 hrs by ATPlite assay; assay type: functional, cell-based; details: PC-3, 48 h
[5] = tested on: MCF7; assay: Antiproliferative activity against human MCF7 cells after 48 hrs by ATPlite assay; assay type: functional, cell-based; details: MCF7, 48 h
[6] = tested on: LNCaP; assay: Antiproliferative activity against human LNCAP cells after 48 hrs by ATPlite assay; assay type: functional, cell-based
[7] = Growth inhibition of human NCI60 cells; assay type: functional

## Oc1ccc(/C=C/c2ccc3cccc(O)c3n2)cc1
[1]
  viability at 4 µg/mL: 52%
[2]
  viability at 4 µg/mL: 108%
[3]
  viability at 4 µg/mL: 78%

## Oc1cccc2ccc(/C=C/c3ccco3)nc12
[1]
  viability at 4 µg/mL: 70%
[2]
  viability at 4 µg/mL: 110%
[3]
  viability at 4 µg/mL: 76%

## Oc1cccc(/C=C/c2ccc3cccc(O)c3n2)c1O
[1]
  viability at 4 µg/mL: 53%
[2]
  viability at 4 µg/mL: 95%
[3]
  viability at 4 µg/mL: 52%

## CC(=O)c1ccc(Nc2cc(/C=C/c3ccc([N+](=O)[O-])o3)nc3ccccc23)cc1
[1]
  viability at 4 µg/mL: < 20%
[4]
  IC50: 450 nM
[5]
  IC50: 430 nM
[2]
  viability at 4 µg/mL: < 20%
[3]
  viability at 4 µg/mL: < 20%
[6]
  IC50: 4120 nM

## CC(=O)c1ccc(Nc2cc(/C=C/c3ccccc3)nc3ccccc23)cc1
[1]
  viability at 4 µg/mL: 52%
[2]
  viability at 4 µg/mL: 83%
[3]
  viability at 4 µg/mL: 107%

## C/C(=N\O)c1ccc(Nc2cc(/C=C/c3ccc([N+](=O)[O-])o3)nc3ccccc23)cc1
[1]
  viability at 4 µg/mL: < 20%
[4]
  IC50: 190 nM
[5]
  IC50: 250 nM
[2]
  viability at 4 µg/mL: < 20%
[3]
  viability at 4 µg/mL: < 20%
[6]
  IC50: 950 nM

## CO/N=C(\C)c1ccc(Nc2cc(/C=C/c3ccc([N+](=O)[O-])o3)nc3ccccc23)cc1
[1]
  viability at 4 µg/mL: < 20%
[4]
  IC50: 520 nM
[5]
  IC50: 400 nM
[2]
  viability at 4 µg/mL: < 20%
[3]
  viability at 4 µg/mL: < 20%
[6]
  IC50: 1040 nM

## COc1cccc2c(Nc3ccc(C(C)=O)cc3)cc(/C=C/c3ccccc3)nc12
[1]
  viability at 4 µg/mL: 75%
[2]
  viability at 4 µg/mL: 95%
[3]
  viability at 4 µg/mL: 114%

## C/C(=N/O)c1ccc(Nc2cc(/C=C/c3ccccc3)nc3ccccc23)cc1
[1]
  viability at 4 µg/mL: 67%
[2]
  viability at 4 µg/mL: 54%
[3]
  viability at 4 µg/mL: 90%

## CO/N=C(/C)c1ccc(Nc2cc(/C=C/c3ccccc3)nc3ccccc23)cc1
[1]
  viability at 4 µg/mL: 79%
[2]
  viability at 4 µg/mL: 108%
[3]
  viability at 4 µg/mL: 112%

## Oc1cccc2ccc(/C=C/c3ccc(F)cc3)nc12
[1]
  viability at 4 µg/mL: 66%
[2]
  viability at 4 µg/mL: 103%
[3]
  viability at 4 µg/mL: 82%

## COc1cccc2c(Nc3ccc(/C(C)=N\O)cc3)cc(/C=C/c3ccccc3)nc12
[1]
  viability at 4 µg/mL: < 20%
[2]
  viability at 4 µg/mL: 40%
[3]
  viability at 4 µg/mL: 63%

## CO/N=C(/C)c1ccc(Nc2cc(/C=C/c3ccccc3)nc3c(OC)cccc23)cc1
[1]
  viability at 4 µg/mL: 87%
[2]
  viability at 4 µg/mL: 97%
[3]
  viability at 4 µg/mL: 97%

## N#Cc1ccc(/C=C/c2ccc3cccc(O)c3n2)cc1
[1]
  viability at 4 µg/mL: 66%
[2]
  viability at 4 µg/mL: 107%
[3]
  viability at 4 µg/mL: 90%

## Oc1cc(/C=C/c2ccccc2)nc2ccccc12
[1]
  viability at 4 µg/mL: 118%
[2]
  viability at 4 µg/mL: 119%
[3]
  viability at 4 µg/mL: 120%

## Clc1cc(/C=C/c2ccccc2)nc2ccccc12
[1]
  viability at 4 µg/mL: 109%
[2]
  viability at 4 µg/mL: 120%
[3]
  viability at 4 µg/mL: 118%

## CC(=O)c1ccc(Nc2c3ccccc3nc3occc23)cc1
[7]
  GI50: 25 nM

## COc1cccc2c(Cl)cc(/C=C/c3ccccc3)nc12
[1]
  viability at 4 µg/mL: 109%
[2]
  viability at 4 µg/mL: 99%
[3]
  viability at 4 µg/mL: 81%

## O=[N+]([O-])c1ccc(/C=C/c2ccc3cccc(O)c3n2)cc1
[1]
  viability at 4 µg/mL: 52%
[2]
  viability at 4 µg/mL: 89%
[3]
  viability at 4 µg/mL: 77%

## COc1cccc2c(O)cc(/C=C/c3ccccc3)nc12
[1]
  viability at 4 µg/mL: 111%
[2]
  viability at 4 µg/mL: 104%
[3]
  viability at 4 µg/mL: 119%

## Oc1cccc2ccc(/C=C/c3cccnc3)nc12
[1]
  viability at 4 µg/mL: 63%
[2]
  viability at 4 µg/mL: 115%
[3]
  viability at 4 µg/mL: 89%

## Oc1cccc2ccc(/C=C/c3ccccc3)nc12
[1]
  viability at 4 µg/mL: 55%
[2]
  viability at 4 µg/mL: 110%
[3]
  viability at 4 µg/mL: 72%

## COc1cc(NS(C)(=O)=O)ccc1Nc1c2ccccc2nc2ccccc12 [AMSACRINE]
[7]
  GI50: 440 nM

## COc1cccc2c1C(=O)c1c(O)c3c(c(O)c1C2=O)C[C@@](O)(C(C)=O)C[C@@H]3O[C@H]1C[C@H](N)[C@H](O)[C@H](C)O1 [DAUNORUBICIN]
[7]
  GI50: 44 nM
